Results as given in ChEMBL document CHEMBL1151472, “In vitro interactions between tacrolimus and azoles against Candida albicans determined by different methods” (2008).
Converted amounts (≈) assume the structure as drawn.

Columns and labels:
Type in all cases: functional
Candida albicans [1] = assay: Antimicrobial activity against azole-resistant Candida albicans isolate CA10 assessed as growth at 0.063 ug/ml after 48 hrs by microdilution checkerboard technique relative to control
Procedure, shortened: (§1)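 Checkerboard microdilution in MOPS-buffered RPMI 1640 (pH 7.0, 2% dextrose). Final ranges: azole 0.125–128 μg/ml (FLC) or 0.008–8 μg/ml (ITR, VRC), tacrolimus 0.002–0.125 μg/ml; solvent 1% in single-drug wells. Inoculum 2.5 × 10^3 CFU/ml, 35°C, 48 h. Growth % = background-subtracted OD492 of each well / drug-free well. Triplicate on different days.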

Candida albicans [2] = assay: Antimicrobial activity against azole-resistant Candida albicans isolate CA10 assessed as growth at 0.25 ug/ml co-treated with 0.031 ug/ml calcineurin signaling inhibitor tacrolimus after 48 hrs by microdilution checkboard technique relative to control; design: scale not given: the % may be the effect or the level left
Procedure, shortened: (§2)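 Checkerboard microdilution in RPMI 1640 (pH 7.0, 2% dextrose, 0.165 M MOPS). Azole dilutions run along columns and FK506 along rows, at 4× final concentration. Final inoculum 2.5 × 10^3 CFU/ml from Sabouraud-subcultured cells. Incubated 35°C for 48 h; OD read at 492 nm. Background from microorganism-free plates subtracted. Growth % = well OD / drug-free well OD. Triplicate on different days, values averaged.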

Candida albicans [3] = assay: Antimicrobial activity against azole-resistant Candida albicans isolate CA10 assessed as growth at 16 ug/ml co-treated with 0.002 ug/ml calcineurin signaling inhibitor tacrolimus after 48 hrs by microdilution checkboard technique relative to control; design: scale not given: the % may be the effect or the level left; procedure, shortened: as §1
Candida albicans [4] = assay: Antimicrobial activity against azole-resistant Candida albicans isolate CA10 assessed as growth at 2 ug/ml cotreated with 0.125 ug/ml calcineurin signaling inhibitor tacrolimus after 48 hrs by microdilution checkerboard technique relative to control; design: scale not given: the % may be the effect or the level left; procedure, shortened: as §1
Candida albicans [5] = assay: Antimicrobial activity against azole-resistant Candida albicans isolate CA10 assessed as growth at 128 ug/ml cotreated with 0.016 ug/ml calcineurin signaling inhibitor tacrolimus after 48 hrs by microdilution checkerboard technique relative to control; design: scale not given: the % may be the effect or the level left; procedure, shortened: as §1
Candida albicans [6] = assay: Antimicrobial activity against azole-resistant Candida albicans isolate CA10 assessed as growth at 16 ug/ml co-treated with 0.004 ug/ml calcineurin signaling inhibitor tacrolimus after 48 hrs by microdilution checkboard technique relative to control; design: scale not given: the % may be the effect or the level left; procedure, shortened: as §1
Candida albicans [7] = assay: Antimicrobial activity against azole-resistant Candida albicans isolate CA10 assessed as growth at 0.004 ug/ml after 48 hrs by microdilution checkerboard technique relative to control; procedure, shortened: as §1
Candida albicans [8] = assay: Antimicrobial activity against azole-resistant Candida albicans isolate CA10 assessed as growth at 32 ug/ml after 48 hrs by microdilution checkerboard technique relative to control; procedure, shortened: as §1
Candida albicans [9] = assay: Antimicrobial activity against azole-resistant Candida albicans isolate CA10 assessed as growth at 0.125 ug/ml after 48 hrs by microdilution checkerboard technique relative to control; procedure, shortened: as §1
Candida albicans [10] = assay: Antimicrobial activity against azole-resistant Candida albicans isolate CA10 assessed as growth at 0.25 ug/ml cotreated with 0.063 ug/ml calcineurin signaling inhibitor Tacrolimus after 48 hrs by microdilution checkboard technique relative to control; design: scale not given: the % may be the effect or the level left; procedure, shortened: as §2
Candida albicans [11] = assay: Antimicrobial activity against azole-susceptible Candida albicans isolate CA12 co-treated with calcineurin signaling inhibitor tacrolimus after 48 hrs by microdilution checkerboard technique; details: isolate CA12, 48 h
Procedure, shortened: (§3)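 Checkerboard microdilution in MOPS-buffered RPMI 1640 (pH 7.0, 2% dextrose) with 2.5 × 10^3 CFU/ml for 48 h at 35°C. Final FK506 was 0.002–0.125 μg/ml. Azole finals were FLC 0.125–128 μg/ml, and ITR and VRC 0.008–8 μg/ml. MIC80 is an 80% OD492 decrease vs drug-free control. Interaction was scored by FICI (synergy ≤0.5, antagonism >4) and by ΔE from triplicates.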

Candida albicans [12] = assay: Antimicrobial activity against azole-resistant Candida albicans isolate CA10 assessed as growth at 8 ug/ml co-treated with 0.008 ug/ml calcineurin signaling inhibitor tacrolimus after 48 hrs by microdilution checkboard technique relative to control; design: scale not given: the % may be the effect or the level left
Procedure, shortened: (§4)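 CA10 in RPMI 1640 with 2% dextrose and 0.165 M MOPS, pH 7.0. Checkerboard used twofold dilutions, with azole alone in row H and the drug-free growth control in well H1. Final inoculum was 2.5 × 10^3 CFU/ml, incubated 35°C for 48 h, with OD read at 492 nm. Growth % = background-subtracted well OD / drug-free well OD. Run in triplicate on different days.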

Candida albicans [13] = assay: Antimicrobial activity against azole-resistant Candida albicans isolate CA10 assessed as growth at 4 ug/ml cotreated with 0.125 ug/ml calcineurin signaling inhibitor Tacrolimus after 48 hrs by microdilution checkboard technique relative to control; design: scale not given: the % may be the effect or the level left; procedure, shortened: as §4
Candida albicans [14] = assay: Antimicrobial activity against azole-resistant Candida albicans isolate CA10 assessed as growth at 0.25 ug/ml cotreated with 0.002 ug/ml calcineurin signaling inhibitor Tacrolimus after 48 hrs by microdilution checkboard technique relative to control; design: scale not given: the % may be the effect or the level left; procedure, shortened: as §2
Candida albicans [15] = assay: Antimicrobial activity against azole-susceptible Candida albicans isolate CA5 co-treated with calcineurin signaling inhibitor tacrolimus after 48 hrs by microdilution checkerboard technique; details: isolate CA5, 48 h; procedure, shortened: as §3
Candida albicans [16] = assay: Antimicrobial activity against azole-susceptible Candida albicans isolate CA12 after 48 hrs by broth microdilution method; details: isolate CA12, 48 h
Procedure, shortened: (§5)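 CLSI M27-A2 broth microdilution was run in RPMI 1640 (pH 7.0, 2% dextrose, 0.165 M MOPS). Inoculum was 2.5 × 10^3 CFU/ml, incubated 35°C for 48 h without shaking. Plates were read visually (0–5 scale) and at OD 492 nm. MIC80 = lowest concentration giving an 80% absorbance decrease vs drug-free control. Triplicate.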

Candida albicans [17] = assay: Antimicrobial activity against azole-resistant Candida albicans isolate CA10 after 48 hrs by broth microdilution method; details: isolate CA10, 48 h
Procedure, shortened: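 Broth microdilution per CLSI M27-A2 in RPMI 1640 (pH 7.0, 2% dextrose, 0.165 M MOPS), final inoculum 2.5 × 10^3 CFU/ml; 35°C without shaking for 48 h. Read visually (0–5 scale) and by OD 492 nm; MIC80 = lowest concentration giving 80% drop in absorbance versus drug-free control. Triplicate.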

Candida albicans [18] = assay: Antimicrobial activity against azole-resistant Candida albicans isolate CA135 cotreated with calcineurin signaling inhibitor Tacrolimus after 48 hrs by microdilution checkerboard technique; details: isolate CA135, 48 h; procedure, shortened: as §3
Candida albicans [19] = assay: Antimicrobial activity against azole-resistant Candida albicans isolate CA10 assessed as growth at 2 ug/ml after 48 hrs by microdilution checkerboard technique relative to control; procedure, shortened: as §1
Candida albicans [20] = assay: Antimicrobial activity against azole-resistant Candida albicans isolate CA10 assessed as growth at 0.125 ug/ml co-treated with 0.004 ug/ml calcineurin signaling inhibitor tacrolimus after 48 hrs by microdilution checkboard technique relative to control; design: scale not given: the % may be the effect or the level left; procedure, shortened: as §1
Candida albicans [21] = assay: Antimicrobial activity against azole-resistant Candida albicans isolate CA15 after 48 hrs by broth microdilution method; details: isolate CA15, 48 h; procedure, shortened: as §5
Candida albicans [22] = assay: Antimicrobial activity against azole-resistant Candida albicans isolate CA10 assessed as growth at 2 ug/ml co-treated with 0.031 ug/ml calcineurin signaling inhibitor tacrolimus after 48 hrs by microdilution checkboard technique relative to control; design: scale not given: the % may be the effect or the level left; procedure, shortened: as §2

SMILES: OC(Cn1cncn1)(Cn1cncn1)c1ccc(F)cc1F [FLUCONAZOLE]
- Activity (Candida albicans [1]): 93%
- Activity (Candida albicans [2]): 23%
- Activity (Candida albicans [3]): 35%
- Activity (Candida albicans [4]): 12%
- Activity (Candida albicans [5]): 18%
- Activity (Candida albicans [6]): 35%
- Activity (Candida albicans [7]): 99%
- Activity (Candida albicans [8]): 48%
- Activity (Candida albicans [9]): 75%
- Activity (Candida albicans [10]): 11%
- MIC (Candida albicans [11]): 2 µg/mL
- Activity (Candida albicans [12]): 28%
- Activity (Candida albicans [13]): 5%
- Activity (Candida albicans [14]): 61%
- MIC (Candida albicans [15]): 0.25 µg/mL
- MIC (Candida albicans [16]): 4 µg/mL (≈ 13.1 µM)
- MIC (Candida albicans [17]): 256 µg/mL (≈ 836 µM)
- MIC (Candida albicans [18]): 0.25 µg/mL
- Activity (Candida albicans [19]): 54%
- Activity (Candida albicans [20]): 67%
- MIC (Candida albicans [21]): 128 µg/mL (≈ 418 µM)
- Activity (Candida albicans [22]): 12%
